Test results: ChEMBL document CHEMBL4819032, “Structure-based design of highly selective 2,4,5-trisubstituted pyrimidine CDK9 inhibitors as anti-cancer agents” (Eur J Med Chem, 2021)
Calls of active or inactive are those of the source.

Experiments:
A2780 [1] = assay: Induction of cell cycle arrest in human A2780 cells assessed as accumulation at G2/M phase at 1 uM after 24 hrs by propidium iodide staining based flow cytometric analysis (reference value: 21.6%); assay type: functional
Summary of the method: (§1)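 4 × 10⁵ A2780 cells cultured 24 h in medium alone or with varying inhibitor concentrations, harvested into hypotonic fluorochrome solution (0.1% sodium citrate, 0.1% Triton X-100, propidium iodide, 100 ug/ml RNase A), and DNA content analysed by flow cytometry. Representative of three independent experiments.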

A2780 [2] = assay: Induction of apoptosis in human A2780 cells assessed as late apoptotic cells at 2 uM after 24 hrs by Annexin V-FITC/PI staining based flow cytometric analysis (reference value: 2.8%); assay type: functional
Summary of the method: (§2)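 A2780 cells cultured 24 h in medium alone or with varying inhibitor concentrations, then stained with FITC-annexin V/PI per kit protocol and analysed by flow cytometry. Run in triplicate and repeated at least twice; significance by one-way ANOVA, p < 0.01.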

A2780 [3] = assay: Induction of apoptosis in human A2780 cells assessed as early apoptotic cells at 0.5 uM after 24 hrs by Annexin V-FITC/PI staining based flow cytometric analysis (reference value: 1.6%); assay type: functional; summary of the method: as §2
A2780 [4] = assay: Induction of cell cycle arrest in human A2780 cells assessed as accumulation at G1/G0 phase at 5 uM after 24 hrs by propidium iodide staining based flow cytometric analysis (reference value: 56.7%); assay type: functional; summary of the method: as §1
A2780 [5] = assay: Induction of apoptosis in human A2780 cells assessed as necrotic cells at 1 uM after 24 hrs by Annexin V-FITC/PI staining based flow cytometric analysis (reference value: 3.6%); assay type: functional; summary of the method: as §2
A2780 [6] = assay: Induction of apoptosis in human A2780 cells assessed as increase in p21 protein expression at 0.5 to 5 uM after 24 hrs by Western blot analysis; assay type: functional, cell-based; settings: dose 0.5-5 µM
Summary of the method: (§3)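 A2780 cells treated for 24 h over a concentration series, then lysates analysed by Western blotting.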

[7] = Growth inhibition of patient derived CLL cells after 48 hrs by annexin V-FITC staining based flow cytometric analysis; assay type: functional; settings: Homo sapiens, CLL-CII
Summary of the method: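 Freshly isolated primary CLL cells (10⁶/mL) in RPMI with 10% foetal calf serum, L-glutamine, penicillin and streptomycin, 37 °C, 5% CO₂, exposed to inhibitor for 48 h. Cells labelled with CD19-APC and annexin V-FITC; apoptosis quantified by flow cytometry in CD19+ cells. LD50 is the concentration killing 50% of CLL cells.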

HeLa = assay: Growth inhibition of human HeLa cells after 48 hrs by MTT assay; assay type: functional
HCT-116 [8] = assay: Induction of apoptosis in human HCT-116 cells assessed as reduction in Mcl-1 protein expression at 5 uM after 6 to 12 hrs by Western blot analysis; assay type: functional, cell-based; settings: time 6-12 hrs
CDK2/Cyclin A2 = CDK2/Cyclin A2 (Homo sapiens, UniProt P24941); assay: Inhibition of recombinant human full length CDK2/Cyclin A using histone H1 as substrate incubated for 40 mins in presence of [gamma-33P]-ATP by scintillation counting method; assay type: protein-complex assay
A2780 [9] = assay: Induction of apoptosis in human A2780 cells assessed as late apoptotic cells at 0.5 uM after 24 hrs by Annexin V-FITC/PI staining based flow cytometric analysis (reference value: 2.8%); assay type: functional; summary of the method: as §2
HCT-116 [10] = assay: Induction of apoptosis in human HCT-116 cells assessed as increase in cleaved-PARP protein expression at 0.5 to 5 uM after 24 hrs by Western blot analysis; assay type: functional, cell-based; settings: dose 0.5-5 µM
MIA PaCa-2 = assay: Growth inhibition of human MIA PaCa-2 cells after 48 hrs by MTT assay; assay type: functional
A2780 [11] = assay: Growth inhibition of human A2780 cells after 48 hrs by MTT assay; assay type: functional
[12] = biological target: Mitogen-activated protein kinase kinase kinase 9 (Homo sapiens) (UniProt P80192); assay: Inhibition of recombinant human full length MLK1 (134 to 414 residues)using casein as substrate incubated for 40 mins by scintillation counting method
Sequence of Mitogen-activated protein kinase kinase kinase 9 (Homo sapiens) (P80192 whole entry, looked up, the tested form may be a part): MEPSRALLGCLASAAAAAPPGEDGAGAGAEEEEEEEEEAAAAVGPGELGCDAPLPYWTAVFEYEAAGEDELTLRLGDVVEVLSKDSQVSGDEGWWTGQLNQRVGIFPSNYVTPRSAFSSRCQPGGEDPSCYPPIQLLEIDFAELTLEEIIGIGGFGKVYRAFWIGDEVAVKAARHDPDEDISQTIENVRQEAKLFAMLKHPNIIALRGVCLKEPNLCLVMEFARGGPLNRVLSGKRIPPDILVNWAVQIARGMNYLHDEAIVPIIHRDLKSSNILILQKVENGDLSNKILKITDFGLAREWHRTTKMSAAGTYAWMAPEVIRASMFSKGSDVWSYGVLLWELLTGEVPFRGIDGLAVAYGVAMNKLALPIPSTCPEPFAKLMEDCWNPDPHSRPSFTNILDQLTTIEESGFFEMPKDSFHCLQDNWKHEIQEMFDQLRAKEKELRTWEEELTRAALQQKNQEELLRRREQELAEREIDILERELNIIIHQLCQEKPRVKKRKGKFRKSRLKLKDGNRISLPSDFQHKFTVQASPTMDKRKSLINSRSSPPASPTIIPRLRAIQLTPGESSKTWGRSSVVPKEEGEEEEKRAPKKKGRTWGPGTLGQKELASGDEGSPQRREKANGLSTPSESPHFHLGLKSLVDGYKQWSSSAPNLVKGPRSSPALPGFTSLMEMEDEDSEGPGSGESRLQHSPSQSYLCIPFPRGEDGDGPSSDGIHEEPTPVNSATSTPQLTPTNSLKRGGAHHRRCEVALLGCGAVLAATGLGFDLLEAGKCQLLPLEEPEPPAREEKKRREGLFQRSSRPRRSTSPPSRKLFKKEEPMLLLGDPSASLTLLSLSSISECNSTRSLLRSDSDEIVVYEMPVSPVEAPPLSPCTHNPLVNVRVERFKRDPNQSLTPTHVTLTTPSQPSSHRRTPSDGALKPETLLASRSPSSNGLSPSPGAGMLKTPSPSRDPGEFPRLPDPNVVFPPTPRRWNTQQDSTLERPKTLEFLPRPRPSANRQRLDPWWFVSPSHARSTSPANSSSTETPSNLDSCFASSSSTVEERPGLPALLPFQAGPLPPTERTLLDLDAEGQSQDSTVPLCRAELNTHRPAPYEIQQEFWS
Summary of the method: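 The 60-kinase diversity panel was run as a radiometric assay with ATP at each kinase's Km(app). Compound was tested at one fixed concentration across all kinases.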

A2780 [13] = assay: Induction of cell cycle arrest in human A2780 cells assessed as accumulation at G1/G0 phase at 0.5 uM after 24 hrs by propidium iodide staining based flow cytometric analysis (reference value: 56.7%); assay type: functional; summary of the method: as §1
Homo sapiens [14] = species on record: Homo sapiens; assay: Selectivity index, ratio of Ki for inhibition of recombinant human full length CDK2/Cyclin A to Ki for inhibition of recombinant human full length CDK9/Cyclin T1
Summary of the method: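 Ratio of apparent Ki values for the two CDK/cyclin complexes. Each Ki is derived from an IC50 (10-point radiometric dose-response, ATP at Km(app)) using the kinase's Km(ATP). The selectivity index is defined as Ki(CDK2)/Ki(CDK9).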

A2780 [15] = assay: Induction of cell cycle arrest in human A2780 cells assessed as accumulation at S phase at 1 uM after 24 hrs by propidium iodide staining based flow cytometric analysis (reference value: 20%); assay type: functional; summary of the method: as §1
MDA-MB-468 = assay: Growth inhibition of human MDA-MB-468 cells after 48 hrs by MTT assay; assay type: functional
A2780 [16] = assay: Induction of cell cycle arrest in human A2780 cells assessed as accumulation at G1/G0 phase at 2 uM after 24 hrs by propidium iodide staining based flow cytometric analysis (reference value: 56.7%); assay type: functional; summary of the method: as §1
[17] = biological target: Cyclin-dependent kinase 9 (Homo sapiens) (UniProt P50750); assay: Inhibition of CDK9 in human A2780 cells assessed as reduction in RNAP2 phosphorylation at ser2 residues after 24 hrs by Western blot analysis; assay type: cell-based; settings: dose 0.5-5 µM
Sequence of Cyclin-dependent kinase 9 (Homo sapiens) (P50750 whole entry): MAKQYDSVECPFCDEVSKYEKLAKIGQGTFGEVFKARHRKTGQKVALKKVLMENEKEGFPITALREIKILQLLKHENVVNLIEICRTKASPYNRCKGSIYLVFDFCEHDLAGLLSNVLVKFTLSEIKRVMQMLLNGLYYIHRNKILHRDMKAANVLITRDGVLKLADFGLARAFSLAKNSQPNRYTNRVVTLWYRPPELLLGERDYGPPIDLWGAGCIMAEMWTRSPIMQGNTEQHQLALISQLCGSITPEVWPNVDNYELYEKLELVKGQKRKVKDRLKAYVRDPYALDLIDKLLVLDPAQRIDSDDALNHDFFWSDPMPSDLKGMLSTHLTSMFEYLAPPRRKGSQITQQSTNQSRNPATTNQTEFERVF

HCT-116 [18] = assay: Induction of apoptosis in human HCT-116 cells assessed as increase in p53 protein expression at 0.5 to 5 uM after 24 hrs by Western blot analysis; assay type: functional, cell-based; settings: dose 0.5-5 µM
A2780 [19] = assay: Induction of apoptosis in human A2780 cells assessed as increase in p53 protein expression at 0.5 to 5 uM after 24 hrs by Western blot analysis; assay type: functional, cell-based; settings: dose 0.5-5 µM; summary of the method: as §3
HCT-116 [20] = assay: Induction of apoptosis in human HCT-116 cells assessed as reduction in Mcl-1 protein expression after 24 hrs by Western blot analysis; assay type: functional, cell-based; settings: dose 0.5-5 µM
A2780 [21] = assay: Induction of cell cycle arrest in human A2780 cells assessed as accumulation at G2/M phase at 5 uM after 24 hrs by propidium iodide staining based flow cytometric analysis (reference value: 21.6%); assay type: functional; summary of the method: as §1
A2780 [22] = assay: Induction of apoptosis in human A2780 cells assessed as viable cells at 5 uM after 24 hrs by Annexin V-FITC/PI staining based flow cytometric analysis (reference value: 92%); assay type: functional; settings: read-out: Activity; summary of the method: as §2
Homo sapiens [23] = species on record: Homo sapiens; assay: Selectivity index, ratio of Ki for inhibition of recombinant human full length […]
A2780 [24] = assay: Induction of cell cycle arrest in human A2780 cells assessed as accumulation at G1/G0 phase at 1 uM after 24 hrs by propidium iodide staining based flow cytometric analysis (reference value: 56.7%); assay type: functional; summary of the method: as §1
A2780 [25] = assay: Induction of cell cycle arrest in human A2780 cells assessed as accumulation at G2/M phase at 2 uM after 24 hrs by propidium iodide staining based flow cytometric analysis (reference value: 21.6%); assay type: functional; summary of the method: as §1

**Q.** What does the source list for `CNc1nc(C)c(-c2nc(Nc3cccc(N4CCN5CCC4CC5)c3)ncc2C)s1`?
**A.** Activity (A2780 [1]): 34.2%; Activity (A2780 [2]): 15.5%; Activity (A2780 [3]): 3.6%; Activity (A2780 [4]): 31.5%; Activity (A2780 [5]): 3%; Activity (A2780 [6]): Active; GI50 [7]: 1500 nM; GI50 (HeLa): 800 nM; Activity (HCT-116 [8]): Active; Ki (CDK2/Cyclin A2): 1250 nM; Activity (A2780 [9]): 6.2%; Activity (HCT-116 [10]): Active; GI50 (MIA PaCa-2): 1070 nM; GI50 (A2780 [11]): 640 nM; inhibition [12]: Active; Activity (A2780 [13]): 59.8%; Ratio Ki (Homo sapiens [14]): 125; Activity (A2780 [15]): 7.6%; GI50 (MDA-MB-468): 1460 nM; Activity (A2780 [16]): 24.3%; inhibition [17]: Dose-Dependent Effect; Activity (HCT-116 [18]): Active; Activity (A2780 [19]): Active; Activity (HCT-116 [20]): Dose-Dependent Effect; Activity (A2780 [21]): 23.5%; viability at 5 µM (A2780 [22]): 22.6%; Ratio Ki (Homo sapiens [23]): 100; Activity (A2780 [24]): 50.5%; Activity (A2780 [25]): 56.5%
